This note sets out measurements from ChEMBL document CHEMBL1152488, “Synthesis and evaluation of pyrido[1,2-a]pyrimidines as inhibitors of nitric oxide synthases” (Eur J Med Chem, 2009).

Experiment [1] concerns the target Nitric oxide synthase, inducible (Homo sapiens) (UniProt P35228). The experiment can be described thus: Inhibition of human iNOS expressed in insect Sf9 cells assessed as residual activity at 100 uM by Griess assay relative to control. In outline: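 Human iNOS made in Sf9 cells, incubated at 37 °C for 20 min in 50 mM triethanolamine pH 7.5 with 1 mM Mg2+, FAD/FMN 5 µM each, 0.5 mM NADPH, 10 µM H4B, CaM and 1 mM L-arginine. Compound 100 µM final. NADPH cleared with lactate dehydrogenase/pyruvate before Griess reaction (543 nm). Residual activity relative to 1% DMSO control; mean of 5 experiments.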

Experiment [2] has as its target T1, Nitric oxide synthase 3 (Homo sapiens) (UniProt P29474).
T1 sequence (whole entry): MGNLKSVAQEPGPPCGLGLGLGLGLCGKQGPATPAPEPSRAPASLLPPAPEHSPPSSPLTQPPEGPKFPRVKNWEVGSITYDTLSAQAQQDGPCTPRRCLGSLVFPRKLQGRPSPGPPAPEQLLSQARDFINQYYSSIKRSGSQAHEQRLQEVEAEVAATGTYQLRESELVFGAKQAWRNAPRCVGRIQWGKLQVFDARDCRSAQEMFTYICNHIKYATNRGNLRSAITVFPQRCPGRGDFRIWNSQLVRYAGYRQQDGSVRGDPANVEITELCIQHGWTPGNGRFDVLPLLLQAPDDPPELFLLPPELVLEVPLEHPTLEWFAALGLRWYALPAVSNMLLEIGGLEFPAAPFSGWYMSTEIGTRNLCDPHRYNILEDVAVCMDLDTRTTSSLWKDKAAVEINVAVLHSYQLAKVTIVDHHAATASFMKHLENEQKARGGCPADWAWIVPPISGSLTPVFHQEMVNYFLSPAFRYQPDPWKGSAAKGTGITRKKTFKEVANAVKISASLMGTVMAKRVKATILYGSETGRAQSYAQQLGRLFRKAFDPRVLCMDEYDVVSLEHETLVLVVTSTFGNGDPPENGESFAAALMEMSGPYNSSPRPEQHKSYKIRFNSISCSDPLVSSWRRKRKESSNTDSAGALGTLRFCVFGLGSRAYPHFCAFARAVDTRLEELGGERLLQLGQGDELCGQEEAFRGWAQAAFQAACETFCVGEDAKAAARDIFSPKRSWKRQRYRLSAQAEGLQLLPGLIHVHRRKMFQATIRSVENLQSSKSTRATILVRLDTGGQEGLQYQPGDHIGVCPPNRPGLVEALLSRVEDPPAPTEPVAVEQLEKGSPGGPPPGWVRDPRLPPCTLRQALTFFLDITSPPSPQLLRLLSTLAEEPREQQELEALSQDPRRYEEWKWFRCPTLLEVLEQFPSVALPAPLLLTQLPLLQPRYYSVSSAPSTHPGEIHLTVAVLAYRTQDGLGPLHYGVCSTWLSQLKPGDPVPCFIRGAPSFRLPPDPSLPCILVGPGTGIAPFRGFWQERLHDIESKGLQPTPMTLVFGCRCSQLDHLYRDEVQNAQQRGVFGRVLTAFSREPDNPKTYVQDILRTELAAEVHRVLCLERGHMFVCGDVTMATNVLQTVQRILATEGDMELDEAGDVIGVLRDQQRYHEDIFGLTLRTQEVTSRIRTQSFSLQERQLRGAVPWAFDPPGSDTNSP
The experiment is described as follows: Inhibition of human eNOS assessed as residual activity at 100 uM by Griess assay relative to control. Summed up:
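Human eNOS expressed in Pichia pastoris. Incubated 20 min at 37 °C in triethanolamine pH 7.5 with 0.5 mM Ca2+, CaM, H4B 10 µM, FAD/FMN 5 µM, NADPH 0.5 mM, L-arginine 1 mM and compound at 100 µM final. Nitrite read by Griess (543 nm) after LDH/pyruvate NADPH removal; % of 1% DMSO control from 5 experiments.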

The target in experiment [3] is T2, Nitric oxide synthase, inducible (Mus musculus) (UniProt P29477).
T2 sequence (whole entry): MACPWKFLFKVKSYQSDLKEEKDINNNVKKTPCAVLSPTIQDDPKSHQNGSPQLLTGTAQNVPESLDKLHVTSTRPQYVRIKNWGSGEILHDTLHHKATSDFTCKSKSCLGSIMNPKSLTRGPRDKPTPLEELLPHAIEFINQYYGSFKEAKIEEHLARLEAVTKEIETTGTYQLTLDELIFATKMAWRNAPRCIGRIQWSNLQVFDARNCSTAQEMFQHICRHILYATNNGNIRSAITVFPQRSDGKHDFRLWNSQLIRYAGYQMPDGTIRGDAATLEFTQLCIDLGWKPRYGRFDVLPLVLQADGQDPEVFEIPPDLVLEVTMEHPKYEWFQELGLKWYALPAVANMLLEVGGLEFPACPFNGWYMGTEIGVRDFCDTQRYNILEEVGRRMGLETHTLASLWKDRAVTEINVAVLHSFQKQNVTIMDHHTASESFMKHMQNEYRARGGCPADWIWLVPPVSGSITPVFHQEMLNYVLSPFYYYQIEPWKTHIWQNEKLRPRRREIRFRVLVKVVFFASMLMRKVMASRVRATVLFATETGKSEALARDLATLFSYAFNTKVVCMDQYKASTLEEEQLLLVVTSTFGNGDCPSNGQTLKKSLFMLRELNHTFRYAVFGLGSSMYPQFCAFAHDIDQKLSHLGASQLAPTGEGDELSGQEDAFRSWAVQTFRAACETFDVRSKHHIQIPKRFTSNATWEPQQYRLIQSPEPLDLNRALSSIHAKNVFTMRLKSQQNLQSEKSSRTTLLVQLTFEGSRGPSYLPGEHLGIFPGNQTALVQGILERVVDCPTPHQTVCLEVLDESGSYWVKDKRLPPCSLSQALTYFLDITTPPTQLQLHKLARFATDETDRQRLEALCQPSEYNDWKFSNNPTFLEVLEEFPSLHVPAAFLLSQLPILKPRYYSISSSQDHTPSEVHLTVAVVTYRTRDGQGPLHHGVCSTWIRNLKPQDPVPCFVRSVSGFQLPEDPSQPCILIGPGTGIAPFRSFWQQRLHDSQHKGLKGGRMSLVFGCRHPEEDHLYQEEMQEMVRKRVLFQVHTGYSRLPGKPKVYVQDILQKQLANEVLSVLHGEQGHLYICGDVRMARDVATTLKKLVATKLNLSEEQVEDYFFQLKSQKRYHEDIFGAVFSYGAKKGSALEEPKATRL
The experiment is described as follows: Inhibition of mouse recombinant iNOS expressed in Escherichia coli assessed as NADPH consumption at 100 uM after 2 mins by spectrophotometry. In outline:
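Murine iNOS from E. coli (15–50 nM final) in 50 mM Hepes pH 7.4 with 5 mM DTT, 100 µM CaCl2, 200 µM NADPH, 10 µM H4B, 100 µM L-arginine and 100 µM compound. Cofactors and compound preincubated 2 min at 37 °C, enzyme added, and A340 followed for 3 min (ε 6.2 mM-1 cm-1). Given as % of 1% DMSO control NADPH oxidase rate.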

Chain of Nitric oxide synthase, inducible (Homo sapiens) (P35228 whole entry): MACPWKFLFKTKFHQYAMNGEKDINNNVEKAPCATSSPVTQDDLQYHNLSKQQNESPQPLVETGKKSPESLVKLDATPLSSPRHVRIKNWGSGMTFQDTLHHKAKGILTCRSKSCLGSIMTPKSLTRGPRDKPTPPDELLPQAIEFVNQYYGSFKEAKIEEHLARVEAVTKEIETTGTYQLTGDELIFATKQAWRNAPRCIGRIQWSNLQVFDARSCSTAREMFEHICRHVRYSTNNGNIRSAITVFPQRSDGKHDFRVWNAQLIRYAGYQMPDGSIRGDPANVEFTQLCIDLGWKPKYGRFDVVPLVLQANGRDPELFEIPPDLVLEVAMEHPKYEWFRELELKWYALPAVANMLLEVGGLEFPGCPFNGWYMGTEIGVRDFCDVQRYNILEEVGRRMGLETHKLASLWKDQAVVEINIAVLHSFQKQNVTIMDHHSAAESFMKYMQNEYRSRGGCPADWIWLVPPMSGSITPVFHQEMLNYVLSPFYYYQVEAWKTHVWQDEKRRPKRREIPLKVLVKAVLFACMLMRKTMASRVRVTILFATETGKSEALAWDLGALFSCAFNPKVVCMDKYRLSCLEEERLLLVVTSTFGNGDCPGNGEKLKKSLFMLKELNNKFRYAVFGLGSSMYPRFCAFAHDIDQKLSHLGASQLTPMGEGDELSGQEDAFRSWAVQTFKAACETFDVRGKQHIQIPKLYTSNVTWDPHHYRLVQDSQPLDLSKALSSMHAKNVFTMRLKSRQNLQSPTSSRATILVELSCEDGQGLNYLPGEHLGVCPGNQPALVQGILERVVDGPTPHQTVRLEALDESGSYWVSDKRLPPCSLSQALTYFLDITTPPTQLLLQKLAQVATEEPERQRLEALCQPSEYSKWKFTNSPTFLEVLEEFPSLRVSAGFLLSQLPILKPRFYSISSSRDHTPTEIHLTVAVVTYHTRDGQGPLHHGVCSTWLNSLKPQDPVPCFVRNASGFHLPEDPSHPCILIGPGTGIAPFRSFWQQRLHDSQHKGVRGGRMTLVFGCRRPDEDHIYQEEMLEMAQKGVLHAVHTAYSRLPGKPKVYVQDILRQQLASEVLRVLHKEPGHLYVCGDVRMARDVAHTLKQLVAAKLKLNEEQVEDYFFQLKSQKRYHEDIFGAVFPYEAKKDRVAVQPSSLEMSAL

Regarding `CC1=CC=CC2=NCC(C(=O)c3ccc(Br)cc3)CN12` (stereo not drawn), the Activity is 93% in experiment [1] and 86% in experiment [2].
Consider `CC(=N)NCc1cccc(CN)c1`, for which the Activity in experiment [1] is 5%; in experiment [2], 105%.
Regarding `CC1=CC2=NCC(C(=O)c3ccccc3)CN2C=C1` (stereo not drawn), the values for the Activity in experiment [1] and in experiment [2] were 63% and 72%, respectively.
On to `CC1=CC2=NCC(C(=O)c3ccc4cc(C)ccc4c3)CN2C(C)=C1.[O-][Cl+3]([O-])([O-])O` (stereo not drawn), for which the Activity in experiment [1] turned out to be 83%; in experiment [2], 86%. Further, in experiment [3], the Remaining NADPH oxidation rate (% of DMSO control) was found to be 72%.
For `CC1=CC2=NCC(C(=O)c3ccc(F)cc3)CN2C=C1` (stereo not drawn), the Activity in experiment [1] stood at 78%; in experiment [2], 77%.
In the case of `O=C(c1ccc(Br)cc1)C1CN=C2C=CC=CN2C1` (stereo not drawn), the values for the Activity in experiment [1] and in experiment [2] were 110% and 85%, respectively.
With `CC1=CC2=NCC(C(=O)c3ccc(Br)cc3)CN2C=C1` (stereo not drawn), the Activity in experiment [1] came to 69%; in experiment [2], 73%.
Turning to `CC1=CC2=NCC(C(=O)c3ccc4ccccc4c3)CN2C=C1` (stereo not drawn), the values for the Activity in experiment [1] and in experiment [2] were 47% and 60%, respectively.
For the compound `COc1ccc2cc(C(=O)C3CN=C4C=C(C)C=CN4C3)ccc2c1` (stereo not drawn), the values for the Activity in experiment [1] and in experiment [2] were 88% and 98%, respectively.
The matching figures for `CCCNC(=N)NCCC[C@H](N)C(=O)O`: 95% and 96%.
On to `CC1=CC=CC2=NCC(C(=O)c3ccc(C)cc3)CN12.[O-][Cl+3]([O-])([O-])O` (stereo not drawn), for which the Remaining NADPH oxidation rate (% of DMSO control) in experiment [3] was 94%.
As for `COc1ccc(C(=O)C2CN=C3C=C(C)C=CN3C2)cc1F.[O-][Cl+3]([O-])([O-])O` (stereo not drawn), the results for the Activity in experiment [1] and in experiment [2] were 102% and 84%, respectively. Also, in experiment [3], the Remaining NADPH oxidation rate (% of DMSO control) came out at 73%.
For `O=C(c1ccc(Cl)c(Cl)c1)C1CN=C2C=CC=CN2C1.[O-][Cl+3]([O-])([O-])O` (stereo not drawn), the Activity is 105% in experiment [1] and 89% in experiment [2]. Also, the Remaining NADPH oxidation rate (% of DMSO control) in experiment [3] was found to be 100%.
As to `COc1ccc(-c2ccc(C(=O)C3CN=C4C=C(C)C=CN4C3)cc2)cc1.Cl` (stereo not drawn), the Activity in experiment [1] was 49%; in experiment [2], 57%. The Remaining NADPH oxidation rate (% of DMSO control) in experiment [3] amounted to 40%.
As to `COc1ccc(C(=O)C2CN=C3C=CC=C(C)N3C2)cc1OC.[O-][Cl+3]([O-])([O-])O` (stereo not drawn), the Remaining NADPH oxidation rate (% of DMSO control) in experiment [3] turned out to be 92%.
As to `CC1=CC2=NCC(C(=O)c3ccc(-c4ccc(Br)cc4)cc3)CN2C=C1.[O-][Cl+3]([O-])([O-])O` (stereo not drawn), the Activity turned out to be 120% in experiment [1] and 17% in experiment [2]. Further, the Remaining NADPH oxidation rate (% of DMSO control) in experiment [3] is 64%.
`CC1=CC=CC2=NCC(C(=O)c3ccc4ccccc4c3)CN12` (stereo not drawn): the values for the Activity in experiment [1] and in experiment [2] were 89% and 75%, respectively.
For the compound `CC1=CC2=NCC(C(=O)c3ccc(OCc4ccc(Cl)cc4)cc3)CN2C=C1.[O-][Cl+3]([O-])([O-])O` (stereo not drawn), the Activity in experiment [1] worked out at 94%; in experiment [2], 8%. Besides, the Remaining NADPH oxidation rate (% of DMSO control) in experiment [3] stood at 64%.
With `CC1=CC2=NCC(C(=O)c3ccc(Cl)cc3)CN2C=C1` (stereo not drawn), the Activity in experiment [1] is 50%; in experiment [2] it was 7%.
For the compound `CC1=CC2=NCC(C(=O)c3ccc4cc(C)ccc4c3)CN2C=C1.[O-][Cl+3]([O-])([O-])O` (stereo not drawn), the results for the Activity in experiment [1] and in experiment [2] were 103% and 11%, respectively. The Remaining NADPH oxidation rate (% of DMSO control) in experiment [3] turned out to be 70%.
In the case of `CC1=CC2=NCC(C(=O)c3ccc(OCc4ccc(Br)cc4)cc3)CN2C=C1.Cl` (stereo not drawn), the Activity in experiment [1] was determined as 83%; in experiment [2], 16%. The Remaining NADPH oxidation rate (% of DMSO control) in experiment [3] came to 100%.
Regarding `CC1=CC2=NCC(C(=O)c3ccc(-c4ccc(Br)cc4)cc3)CN2C(C)=C1` (stereo not drawn), the results for the Activity in experiment [1] and in experiment [2] were 89% and 15%, respectively. For the same compound, the Remaining NADPH oxidation rate (% of DMSO control) in experiment [3] stood at 72%.
Turning to `CC1=CC=CC2=NCC(C(=O)c3ccc(F)cc3)CN12.[O-][Cl+3]([O-])([O-])O` (stereo not drawn), the Activity was 88% in experiment [1] and 77% in experiment [2]. Moreover, in experiment [3], the Remaining NADPH oxidation rate (% of DMSO control) turned out to be 87%.
As for `CC1=CC2=NCC(C(=O)c3ccc(OCc4ccc(C#N)cc4)cc3)CN2C=C1.[O-][Cl+3]([O-])([O-])O` (stereo not drawn), the Activity in experiment [1] was found to be 105%; in experiment [2], 78%. Moreover, the Remaining NADPH oxidation rate (% of DMSO control) in experiment [3] stood at 77%.
As for `CC1=CC2=NCC(C(=O)c3ccc(-c4ccc(C#N)cc4)cc3)CN2C=C1.Cl` (stereo not drawn), the Activity in experiment [1] and in experiment [2] was 55% throughout. Further, the Remaining NADPH oxidation rate (% of DMSO control) in experiment [3] is 40%.
Regarding `CCSC(=N)N`, the Activity in experiment [1] was 6%; in experiment [2] it was 37%.
In the case of `N=C(NCCC[C@H](N)C(=O)O)N[N+](=O)[O-]`, the Activity in experiment [1] came out at 48%; in experiment [2], 25%.
`CC1=CC2=NCC(C(=O)c3ccc(-c4ccccc4)cc3)CN2C=C1` (stereo not drawn): the values for the Activity in experiment [1] and in experiment [2] were 17% and 8%, respectively.
Regarding `O=C(c1ccc2ccccc2c1)C1CN=C2C=CC=CN2C1` (stereo not drawn), the Activity in experiment [1] was 93%; in experiment [2], 60%.
